Tests used:
[1] = organism: Rattus norvegicus; assay: Antisecretory activity in rat pylorus ligation-induced ulcer model determined by ratio of total acidity inhibition in drug treated to untreated control; format: functional
How it was run: (§1)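 Sprague Dawley rats (130-150 g) fasted 24 h with water ad libitum; pylorus ligated through a midline incision under ether anesthesia. Dosing oral, 1 h before ligation. Gastric juice free and total acidity titrated against 0.01 N NaOH, with Topfer's reagent and phenolphthalein as indicators. Values expressed as ratio of percent inhibition, treated vs control group.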

[2] = organism: Rattus norvegicus; assay: Inhibition of gastric H+/K(+)-ATPase activity in Sprague-Dawley rat microsomal vesicles at 10 umol; format: microsomes; details: Stomach, Microsome
How it was run: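 Rat gastric microsomes were prepared by density gradient and differential centrifugation. The medium held 40 mM Tris-HCl pH 7.4, 2 mM MgCl2, 10 mM KCl (water for blank) and […] vesicular protein. Compound was preincubated 30 min at 37 °C. Tris-ATP at 0.3, 1.0 or 3 mM was then added for 20 min and stopped with chilled 10% TCA. Released Pi was read at 530 nm; % inhibition vs control.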

[3] = organism: Rattus norvegicus; assay: Antisecretory activity in rat pylorus ligation-induced ulcer model determined by ratio of free acidity inhibition in drug treated to untreated control; format: functional; how it was run: as §1

SMILES | inhibition [2] [%] | Activity [1] | Activity [3]
CCOC(=O)[C@@H](NC(=O)OCc1ccccc1)C(O)C#C[Si](C)(C)C (stereo not given in full) | 10 | 1 | 1.01
COC(=O)[C@@H]1CCCN1C(=O)/C=C/c1ccccc1 | 62 | 0.59 | 0.47
CC(C)(C)OC(=O)[C@@H]1CCC(=O)N1Cc1ccccc1 | 92 | 0.52 | 0.34
COC(=O)[C@@H]1CCCN1C(=O)Cc1ccc(OC)cc1 | 52 | 0.86 | 0.81
O=C(O)[C@H]1CCC(=O)N1Cc1ccccc1 | 55 | 0.51 | 0.46
O=C1CC[C@@H](C(=O)O)N1 [PIDOLIC ACID] | 67 | 0.75 | 0.69

The next lines start with results.

inhibition [2] [%] | SMILES | Activity [1] | Activity [3]
55 | CC(C)(C)[C@H]1OC(=O)[C@@]2(C3(O)CCCCC3)CCC(=O)N12 | 0.22 | 0.2
68 | Cc1ccccc1CN1C(=O)CC[C@H]1C(=O)OC(C)(C)C | 0.62 | 0.63
46 | COC(=O)[C@@H]1CCC(=O)N1Cc1ccc(Cl)cc1 | 1.01 | 0.67
53 | O=C(O)[C@@H]1CCC(=O)N1Cc1cccc2ccccc12 | 0.91 | 0.35
68 | CCOC(=O)N1CCC[C@H]1C(=O)OC | 0.64 | 0.59
46 | O=C(N[C@H](CO)C(=O)O)OCc1ccccc1 | 0.49 | 0.36
71 | O=C(O)[C@@H]1CCC(=O)N1Cc1ccccc1Cc1ccccc1 | 0.33 | 0.48
52 | CC(C)N1C(=O)CC[C@H]1C(=O)OC(C)(C)C | 0.69 | 0.72
91 | COC(=O)[C@@H]1CCCN1C(=O)c1ccccc1 | 1.14 | 0.9
